We go through 3 compounds from PubChem BioAssay AID1745 (Sanford-Burnham Center for Chemical Genomics, 2009).

Activity calls are given as the source filed them.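 The calls were made as follows: active = cell kill with TRAIL plus compound beats the two separate kills summed, at every dose, and climbs with dose; inactive = the rest.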

This experiment concerns 184B5 cells, TRAIL potentiation, ATPlite cytotoxicity, 24 h. Kind of experiment: TRAIL co-treatment toxicity in normal 184B5 cells, confirmation, counter-screen for TRAIL sensitizer project, 184B5 normal mammary epithelial cells (AID 1745). The settings on record: stronger effect = higher value. A digest of the protocol: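 System: Normal 184B5 cells / Reagent: TRAIL at 1000 ng/mL final / Dosing: compound 1.25–5 µM final / Times: seeding 24 h prior, compound 4 h, TRAIL 24 h, 37 °C / Detection: ATP-based luminescence using ATPLite reagent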
A general note: A counterscreen serves to expose hits that act by an unwanted route or on another target.

Setting [1] is: compound alone cytotoxicity, at 5 µM.
Where [2] appears, read: compound plus TRAIL, at 1.25 µM.

Consider `CCSc1nc(-c2ccccc2)nc(C(Cl)Cl)n1`, for which the cytotoxicity with TRAIL was 25% (inactive) (at 5 µM); 21% under setting [2]; 22% (compound plus TRAIL, at 2.5 µM). Besides, the cytotoxicity worked out at 11% under setting [1]; 10% (compound alone, at 1.25 µM); 11% (compound alone, at 2.5 µM).

On to `CSc1nc(-c2ccccc2)nc(C(Cl)Cl)n1`, for which the cytotoxicity with TRAIL is, setting by setting: (at 5 µM) 32% (inactive); under setting [2], 28%; (compound plus TRAIL, at 2.5 µM) 28%. Besides, the cytotoxicity reads like this: under setting [1], 22%; (compound alone, at 1.25 µM) 19%; (compound alone, at 2.5 µM) 22%.

Consider `CSc1nc(-c2ccc(C)cc2)nc(C(Cl)Cl)n1`, for which the cytotoxicity with TRAIL by setting is: (at 5 µM) 41% (inactive); under setting [2], 35%; (compound plus TRAIL, at 2.5 µM) 39%. Moreover, the cytotoxicity under setting [1] worked out at 9%; the cytotoxicity (compound alone, at 1.25 µM) worked out at 2%; the cytotoxicity (compound alone, at 2.5 µM) worked out at 6%.
